Experiments:
[1] = biological target: Adenosine receptors; A1 & A3 (Homo sapiens) (UniProt P30542+P0DMS8); experiment: Ratio of Ki for human adenosine A1 receptor to Ki for human adenosine A3 receptor
Adenosine receptor A3 [2] = biological target: T1, Adenosine receptor A3 (Homo sapiens, UniProt P0DMS8); experiment: Antagonist activity human adenosine A3 receptor expressed in CHO cells assessed as blockade of Cl-IB-MECA-mediated inhibition of forskolin-stimulated [3H]cAMP accumulation after 150 mins by scintillation counter; format: functional, cell-based
T1 sequence (P0DMS8 whole entry): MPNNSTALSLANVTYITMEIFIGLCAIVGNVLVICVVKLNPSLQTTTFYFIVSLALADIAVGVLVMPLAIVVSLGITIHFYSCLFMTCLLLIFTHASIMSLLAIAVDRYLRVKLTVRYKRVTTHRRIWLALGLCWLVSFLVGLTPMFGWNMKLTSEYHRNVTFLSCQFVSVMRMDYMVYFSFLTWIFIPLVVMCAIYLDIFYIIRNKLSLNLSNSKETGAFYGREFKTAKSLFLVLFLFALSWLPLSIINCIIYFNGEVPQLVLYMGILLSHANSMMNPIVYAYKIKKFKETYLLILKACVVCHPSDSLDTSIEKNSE
How it was run: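 hA3-expressing CHO cells (1 x 10^6 cells/assay), preincubated 10 min at 37 °C in saline buffer pH 7.4 with adenosine deaminase 2 IU/mL and Ro 20-1724. Antagonism of 100 nM Cl-IB-MECA inhibition of cAMP in presence of 1 μM forskolin. Stopped with cold TCA. cAMP by [3H]cAMP competition protein binding (4 °C, 150 min), scintillation counting. IC50 from sigmoid nonlinear regression, mean ± SEM.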

[3] = biological target: T2, Adenosine receptor A2b (Homo sapiens) (UniProt P29275); experiment: Antagonist activity human adenosine A2B receptor expressed in CHO cells assessed as inhibition of NECA-mediated [3H]cAMP accumulation at =<5000 nM after 150 mins by scintillation counter; format: functional, cell-based
T2 sequence (whole entry): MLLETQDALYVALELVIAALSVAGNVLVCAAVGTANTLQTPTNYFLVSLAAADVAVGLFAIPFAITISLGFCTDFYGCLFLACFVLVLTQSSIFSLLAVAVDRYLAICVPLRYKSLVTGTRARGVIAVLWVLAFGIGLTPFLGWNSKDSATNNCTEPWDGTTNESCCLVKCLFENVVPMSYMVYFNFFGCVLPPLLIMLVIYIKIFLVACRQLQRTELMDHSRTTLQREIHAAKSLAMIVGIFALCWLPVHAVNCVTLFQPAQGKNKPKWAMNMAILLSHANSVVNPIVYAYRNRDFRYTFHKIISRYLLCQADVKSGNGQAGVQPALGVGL
How it was run: (§1)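 Intact CHO cells expressing hA2B (1 x 10^6 cells/assay), preincubated 10 min at 37 °C in saline buffer pH 7.4 with 2 IU/mL adenosine deaminase and Ro 20-1724. Antagonism of 100 nM NECA-stimulated cAMP rise. Stopped with cold 6% TCA, ether-extracted. cAMP measured by competition binding with [3H]cAMP and beef adrenal binding protein (4 °C, 150 min), charcoal separation, scintillation counting. IC50 by sigmoid nonlinear regression, mean ± SEM.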

Adenosine receptor A2b = biological target: T3, Adenosine receptor A2b (Homo sapiens, UniProt P29275); experiment: Antagonist activity human adenosine A2B receptor expressed in CHO cells assessed as inhibition of NECA-mediated [3H]cAMP accumulation after 150 mins by scintillation counter; format: functional, cell-based; how it was run: as §1
T3 sequence (P29275 whole entry): T2 sequence (whole entry)

Adenosine receptor A3 [4] = biological target: T1, Adenosine receptor A3; experiment: Displacement of [3H]MRE 3008F20 from human adenosine A3 receptor expressed in CHO cells after 120 mins by scintillation spectrometry; format: cell-based
How it was run: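 Membranes from hA3 CHO cells (50 μg protein/assay) in 50 mM Tris HCl, 10 mM MgCl2, 1 mM EDTA pH 7.4, adenosine deaminase-treated. Incubated with 1 nM [3H]MRE 3008F20 and 6-8 ligand concentrations, 120 min at 4 °C. Nonspecific defined with 1 μM MRE 3008F20 (~25% of total). GF/B filtration, three ice-cold washes, scintillation counting. Ki via Cheng-Prusoff; geometric mean, 95% confidence limits, n = 3-6.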

Adenosine receptor A2a [5] = biological target: T4, Adenosine receptor A2a (Homo sapiens, UniProt P29274); experiment: Displacement of [3H]ZM 241385 from human adenosine A2A receptor expressed in CHO cells at <=5000 nM after 60 mins by scintillation spectrometry; format: cell-based
Adenosine receptor A2a [6] = biological target: T4, Adenosine receptor A2a; experiment: Displacement of [3H]ZM 241385 from human adenosine A2A receptor expressed in CHO cells after 60 mins by scintillation spectrometry; format: cell-based
Adenosine receptor A1 = biological target: T5, Adenosine receptor A1 (Homo sapiens, UniProt P30542); experiment: Displacement of [3H]DPCPX from human adenosine A1 receptor expressed in CHO cells after 120 mins by scintillation spectrometry; format: cell-based
T5 sequence (P30542 whole entry): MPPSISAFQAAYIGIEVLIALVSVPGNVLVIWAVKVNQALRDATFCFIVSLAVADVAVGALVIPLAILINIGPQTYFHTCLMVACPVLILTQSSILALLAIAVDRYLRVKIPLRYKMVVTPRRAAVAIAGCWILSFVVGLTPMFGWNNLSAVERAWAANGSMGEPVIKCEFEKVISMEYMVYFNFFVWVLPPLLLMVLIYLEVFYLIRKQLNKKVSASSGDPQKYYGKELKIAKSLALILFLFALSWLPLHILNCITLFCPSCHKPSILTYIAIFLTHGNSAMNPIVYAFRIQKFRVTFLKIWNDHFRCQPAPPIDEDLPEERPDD
How it was run: (§2)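 hA1 CHO membranes (50 μg protein/assay) in 50 mM Tris HCl pH 7.4, pretreated with adenosine deaminase 2 UI/mL for 30 min at 37 °C. Incubated with 1 nM [3H]DPCPX plus 6-8 ligand concentrations for 120 min at 25 °C. Nonspecific binding defined with 1 μM DPCPX. Ki from IC50 by Cheng-Prusoff; geometric means with 95% confidence limits.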

Homo sapiens = organism: Homo sapiens; experiment: Ratio of Ki for human adenosine A2A receptor to Ki for human adenosine A3 receptor
[7] = biological target: T6, Adenosine receptor A1 (Homo sapiens) (UniProt P30542); experiment: Displacement of [3H]DPCPX from human adenosine A1 receptor expressed in CHO cells at =<5000 nM after 120 mins by scintillation spectrometry; format: cell-based; how it was run: as §2
T6 sequence (whole entry): T5 sequence (P30542 whole entry)

T4 sequence (P29274 whole entry): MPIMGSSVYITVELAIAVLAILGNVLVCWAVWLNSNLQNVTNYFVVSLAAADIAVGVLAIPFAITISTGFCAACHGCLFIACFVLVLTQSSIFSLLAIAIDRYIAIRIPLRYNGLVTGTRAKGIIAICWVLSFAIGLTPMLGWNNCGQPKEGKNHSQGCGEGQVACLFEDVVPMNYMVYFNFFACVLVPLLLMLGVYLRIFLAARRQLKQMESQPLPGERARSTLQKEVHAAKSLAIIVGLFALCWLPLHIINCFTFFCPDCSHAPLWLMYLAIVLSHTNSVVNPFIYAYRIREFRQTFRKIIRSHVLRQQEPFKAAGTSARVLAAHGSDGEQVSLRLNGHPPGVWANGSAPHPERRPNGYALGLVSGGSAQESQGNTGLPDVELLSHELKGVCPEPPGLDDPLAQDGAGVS

Row | SMILES | Ratio Ki [1] | IC50 (Adenosine receptor A3 [2]) [nM] | inhibition [3] [%] | IC50 (Adenosine receptor A2b) [µM] | Ki (Adenosine receptor A3 [4]) [nM] | inhibition (Adenosine receptor A2a [5]) [%] | Ki (Adenosine receptor A2a [6]) [µM] | Ki (Adenosine receptor A1) [nM] | Ratio Ki (Homo sapiens) | inhibition [7] [%]
1 | COc1cc(-c2nc3c([nH]2)C2=NC(C)CN2C(=O)N3Cc2ccccc2)n(C)n1 (stereo unspecified) | 610 | 27.6 | 11 | > 5 | 3.11 | 1 | > 5 | 1900 |  | 
2 | COc1cc(-c2nc3c([nH]2)C2=N[C@H](C)CN2C(=O)N3Cc2ccccc2)n(C)n1 |  | 15.9 | 19 | > 5 | 2.38 | 11 | > 5 | 2550 |  | 
3 | COc1cc(-c2nc3c([nH]2)C2=N[C@@H](C)CN2C(=O)N3Cc2ccccc2)n(C)n1 |  | 17.5 | 22 | > 5 | 2.52 | 1 | > 5 | 1730 |  | 
4 | Cc1cc(-c2nc3c([nH]2)C2=NC(C)CN2C(=O)N3Cc2ccccc2)nn1C (stereo unspecified) | > 400 |  | 24 | > 5 | 12.2 | 9 | > 5 | > 5000 | 330 | 22
5 | C=CCN1C(=O)N2CC(C)N=C2c2[nH]c(-c3cc(C)nn3C)nc21 (racemic) | 450 | 34.2 | 30 | > 5 | 4.56 | 7 | > 5 | 2040 |  | 
6 | C=CCN1C(=O)N2CC(CC)N=C2c2[nH]c(-c3cc(C)nn3C)nc21 (racemic) | 170 | 30.3 | 20 | > 5 | 3.01 | 8 | > 5 | 515 |  | 
7 | C=CCN1C(=O)N2CC(C)N=C2c2[nH]c(-c3cc(OC)nn3C)nc21 (racemic) | 2100 | 14.5 | 13 | > 5 | 2.36 | 1 | > 5 | > 5000 | 2100 | 30
8 | C=CCN1C(=O)N2CC(CC)N=C2c2[nH]c(-c3cc(OC)nn3C)nc21 (racemic) | 780 | 12.2 | 16 | > 5 | 1.96 | 1 | > 5 | 1530 |  | 
9 | CCC1CN2C(=O)N(Cc3ccccc3)c3nc(-c4cc(OC)nn4C)[nH]c3C2=N1 (racemic) | 105 | 20.4 | 22 | > 5 | 3.85 | 9 | > 5 | 405 |  | 
10 | C=CCN1C(=O)N2CC(C)N=C2c2[nH]c(-c3cc(OCc4ccccc4)nn3C)nc21 (racemic) | 202 |  | 17 | > 5 | 24.7 | 25 | > 5 | > 5000 |  | 47
11 | C=CCN1C(=O)N2CC(C)N=C2c2[nH]c(-c3cc(C)n(C)n3)nc21 (racemic) | > 359 |  | 9 | > 5 | 13.9 | 1 | > 5 | > 5000 |  | 13
12 | C=CCN1C(=O)N2CC(CC)N=C2c2[nH]c(-c3cc(C)n(C)n3)nc21 (racemic) |  |  | 16 | > 5 | 12.5 | 1 | > 5 | > 5000 | 330 | 20
13 | CCC1CN2C(=O)N(Cc3ccccc3)c3nc(-c4cc(C)n(C)n4)[nH]c3C2=N1 (racemic) |  |  | 27 | > 5 | 15 | 13 | > 5 | > 5000 | 330 | 28
14 | C=CCN1C(=O)N2CC(C)N=C2c2[nH]c(-c3cc(OC)no3)nc21 (racemic) | > 1400 | 24.2 | 13 | > 5 | 3.58 | 11 | > 5 | > 5000 |  | 26
15 | CCC1CN2C(=O)N(Cc3ccccc3)c3nc(-c4cc(OC)no4)[nH]c3C2=N1 (racemic) |  | 25.3 | 18 | > 5 | 2.71 | 12 | > 5 | 485 |  | 

— ChEMBL document CHEMBL1799944, “New 2-heterocyclyl-imidazo[2,1-i]purin-5-one derivatives as potent and selective human A3 adenosine receptor antagonists” (J Med Chem, 2011)
